Beta cell apopt – inhibitors of cytokine-induced beta cell apoptosis, primary screen, luminescence. actives 0.8% (n = 300,000). INS-1E cytokine-induced death, ATP luminescence, 48 h; percent of positive-control rescue, neutral wells zero. AID 435005, 2010. protection from apoptosis, % (concentration not given with the values);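 active = Every replicate reaches about 75%, or at least half do and their mean reaches it too, limit read from the data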;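 note: higher means more ATP so stronger rescue from cytokine killing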
PfHsp90 yeast 2 – growth inhibition of PfHsp90-expressing yeast, primary screen, antimalarial PfHsp90 inhibitor project, S. cerevisiae, BacTiter-Glo luminescence, single point, set 2 | BacTiter-Glo ATP, 48 h; yeast lacking PDR1 and PDR3 efflux regulators | inhibition, % at 9.4 µM | actives 0.32% (n = 310,000);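 active = every replicate shows inhibition above about 80%, whatever the replicate mean, limit read from the data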
HIF activator – HIF pathway transcriptional activators, primary screen, cell-based, U2OS HRE-luciferase, luminescence; actives 0.32% (n = 300,000); U2OS HRE-luciferase reporter; normalized: DMSO 0%, desferrioxamine 100%; AID 1910, 2009; activation, % at 7.5 µM (by protocol);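 active = mean activation of at least 10% of the iron chelator positive control signal, with at least half of replicates also reaching 10%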
CSC inhib – cancer stem cell viability inhibitors, primary screen, luminescence; inhibition, % at 7.5 µM; cancer stem cell-like cells viability; actives 1.1% (n = 300,000); in the data active = inhibition above about 75%; tested in HMLE shEcad cells
SKKanGAS inh – S. pyogenes SKKanGAS growth inhibitors in kanamycin, primary screen, streptokinase expression inhibitor project, SKKanGAS strain, BacTiter-Glo luminescence | 6 h | inhibition, % at 7.5 µM | actives 1.3% (n = 300,000);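 active = mean replicate score, as percent of positive control median, at least 50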;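 note: strain carries kanamycin resistance gene driven by streptokinase promoter and grows in 40 µg/ml kanamycin; loss of luminescence reflects streptokinase promoter inhibition or plain growth inhibition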
T cruzi repl – inhibitors of intracellular T. cruzi growth, primary screen, luminescence, NIH3T3 host cells | inhibition, % (no concentration beside the values) | AID 1885, 2009 | T. cruzi beta-gal in NIH3T3, 90 h | actives 1.4% (n = 300,000);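 active = mean inhibition across valid replicates above about 55%, limit read from the data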;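 note: signal also drops with host cell toxicity which is not excluded here; higher percent means less beta-gal luminescence so fewer parasites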
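Material: NIH/3T3 host cells with β-galactosidase reporter T. cruzi; Input: 5,000 host fibroblasts per well; Medium: DMEM, 2% fetal bovine serum; Compound: 50 nL DMSO compound solution per well; Schedule: 3 h host attachment, then at least 90 h co-culture; Detection: luminescent β-galactosidase signal after 60 min lysis.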
Hits are given with their value. Most compounds without a hit are left out; they make up all but 3.6% or so of the library.

Results for O=C(NCc1ccco1)c1ccc(Cn2cc([N+](=O)[O-])cn2)o1 ?
Beta cell apopt: inactive; PfHsp90 yeast 2: inactive; HIF activator: inactive; CSC inhib: inactive; SKKanGAS inh: inactive; T cruzi repl: inactive

What do the screens show for `O=C(N/N=C/c1ccc(-c2ccc(Br)cc2)o1)c1ccc2c(c1)OCO2`?
Beta cell apopt: inactive; PfHsp90 yeast 2: inactive; HIF activator: inactive; CSC inhib: inactive; SKKanGAS inh: inactive; T cruzi repl: 74

Results for CCN1C[C@@H]2[C@@H]3C(=O)N(Cc4ccccc4)C(=O)[C@@H]3[C@](C)(C1=O)N2C(=O)c1ccc(C(F)(F)F)cc1 ?
PfHsp90 yeast 2: inactive

What do the screens show for `Cc1cccnc1NC(=O)CSc1nnc(CNC(=O)c2cccc([N+](=O)[O-])c2)n1C`?
Beta cell apopt: inactive; PfHsp90 yeast 2: inactive; HIF activator: inactive; CSC inhib: inactive; SKKanGAS inh: inactive; T cruzi repl: inactive

Results for NC(N)=N/N=C/c1ccc(OCc2ccccc2)cc1 ?
Beta cell apopt: 82; PfHsp90 yeast 2: inactive; HIF activator: inactive; CSC inhib: inactive; SKKanGAS inh: inactive; T cruzi repl: 71

What do the screens show for `CN1CCN(c2nc(-c3ccccc3)nc(-c3ccc(F)cc3)c2C#N)CC1`?
Beta cell apopt: inactive; PfHsp90 yeast 2: inactive; HIF activator: inactive; CSC inhib: inactive; SKKanGAS inh: inactive; T cruzi repl: 55

How did CC(C)Oc1ccc(C(=O)/C=C2/C(=O)Nc3ccccc32)cc1 do in these assays?
Beta cell apopt: inactive; PfHsp90 yeast 2: 107; HIF activator: inactive; CSC inhib: 102; SKKanGAS inh: inactive; T cruzi repl: inactive

What do the screens show for `O=Cc1ccc([B-](F)(F)F)s1`?
PfHsp90 yeast 2: inactive

What do the screens show for `CCn1cnc2cc(NCc3ccc(OC)cc3)ccc21`?
Beta cell apopt: inactive; PfHsp90 yeast 2: inactive; HIF activator: inactive; CSC inhib: inactive; SKKanGAS inh: inactive; T cruzi repl: inactive

What do the screens show for `COc1cc2c(cc1OC)CN(C(=O)c1ccc([N+](=O)[O-])o1)CC2`?
Beta cell apopt: inactive; PfHsp90 yeast 2: inactive; HIF activator: inactive; CSC inhib: inactive; SKKanGAS inh: inactive; T cruzi repl: inactive

Results for COc1ccc(CC(=O)N2CCN(C(=O)Cc3ccc(OC)cc3)CC2)cc1 ?
Beta cell apopt: inactive; PfHsp90 yeast 2: inactive; HIF activator: 365; CSC inhib: inactive; SKKanGAS inh: inactive; T cruzi repl: inactive

How did Cc1nnc(-c2ccccc2)c(=O)n1/N=C/c1c(O)ccc2ccccc12 do in these assays?
Beta cell apopt: 88; PfHsp90 yeast 2: inactive; HIF activator: 69; CSC inhib: inactive; SKKanGAS inh: 70; T cruzi repl: 65

How did NNc1nc(-c2ccccc2)cc(-c2ccccc2)n1 do in these assays?
Beta cell apopt: inactive; PfHsp90 yeast 2: inactive; HIF activator: inactive; CSC inhib: 80.1; SKKanGAS inh: inactive; T cruzi repl: inactive

How did COc1ccc(CNc2oc(COc3ccccc3)nc2C#N)cc1 do in these assays?
Beta cell apopt: inactive; HIF activator: inactive; CSC inhib: inactive; SKKanGAS inh: inactive; T cruzi repl: inactive

How did CCCn1c(NC(=O)C2CCN(S(=O)(=O)c3cccs3)CC2)nc2ccccc21 do in these assays?
Beta cell apopt: inactive; PfHsp90 yeast 2: inactive; HIF activator: inactive; CSC inhib: inactive; SKKanGAS inh: 51; T cruzi repl: inactive

How did O=C1Nc2cc(C(=O)N3CCN(c4ccccn4)CC3)ccc2S/C1=C\c1ccccc1 do in these assays?
Beta cell apopt: inactive; PfHsp90 yeast 2: inactive; HIF activator: inactive; CSC inhib: inactive; SKKanGAS inh: 53; T cruzi repl: inactive

What do the screens show for `Cc1cccc(NC(=O)CSCC(=O)Nc2cc(Cl)ccc2N2CCOCC2)c1`?
Beta cell apopt: inactive; HIF activator: inactive; CSC inhib: inactive; SKKanGAS inh: inactive; T cruzi repl: inactive

Results for O=C1[C@@H]2Cc3c([nH]c4ccccc34)C(c3cccc(Br)c3)N2C(=O)CN1C1CCN(Cc2ccccc2)CC1 (stereo partly drawn) ?
Beta cell apopt: inactive; PfHsp90 yeast 2: inactive; HIF activator: inactive; CSC inhib: 82; SKKanGAS inh: inactive; T cruzi repl: 65

How did Cc1cccc(C(=O)NNC(=O)c2ccc(Br)cc2)c1 do in these assays?
Beta cell apopt: inactive; PfHsp90 yeast 2: inactive; HIF activator: inactive; CSC inhib: inactive; SKKanGAS inh: inactive; T cruzi repl: inactive

Results for CN1CCC(=C(c2ccc(Cl)cc2)c2ccccn2)CC1 ?
Beta cell apopt: inactive; PfHsp90 yeast 2: inactive; HIF activator: inactive; CSC inhib: inactive; SKKanGAS inh: inactive; T cruzi repl: 69.0

What do the screens show for `Cc1ccc(C(=O)OCC(=O)N(CCc2ccccc2)Cc2ccccc2)cc1S(=O)(=O)N1CCOCC1`?
Beta cell apopt: inactive; HIF activator: inactive; CSC inhib: inactive; SKKanGAS inh: inactive; T cruzi repl: inactive

How did COc1cccc(COc2ccc3c(C)c(Cc4ccccc4)c(=O)oc3c2)c1 do in these assays?
Beta cell apopt: inactive; PfHsp90 yeast 2: inactive; HIF activator: inactive; CSC inhib: inactive; SKKanGAS inh: inactive; T cruzi repl: inactive

Results for CCCCn1c(Nc2ccccc2)nc2ccccc21 ?
Beta cell apopt: inactive; HIF activator: inactive; CSC inhib: inactive; SKKanGAS inh: inactive; T cruzi repl: inactive

What do the screens show for `Cc1ccc(N2C(=O)c3cccc4c([N+](=O)[O-])ccc(c34)C2=O)c2cccnc12`?
Beta cell apopt: inactive; PfHsp90 yeast 2: inactive; HIF activator: inactive; CSC inhib: inactive; SKKanGAS inh: inactive; T cruzi repl: inactive

What do the screens show for `CCOC(=O)N1CCN(C(=O)c2ccc3c(c2)NC(=O)/C(=C\c2cccc(C)c2)S3)CC1`?
Beta cell apopt: inactive; PfHsp90 yeast 2: inactive; HIF activator: inactive; CSC inhib: inactive; SKKanGAS inh: 92; T cruzi repl: inactive

Results for O=[N+]([O-])c1nn(-c2ccc3c(c2)OCCO3)n(O)c1=NCc1ccc(F)cc1Cl ?
Beta cell apopt: inactive; PfHsp90 yeast 2: inactive; HIF activator: inactive; CSC inhib: inactive; SKKanGAS inh: inactive; T cruzi repl: inactive

What do the screens show for `Fc1ccc(NC(=S)Nc2cccc3cnccc23)cc1`?
Beta cell apopt: inactive; PfHsp90 yeast 2: inactive; HIF activator: inactive; CSC inhib: inactive; SKKanGAS inh: inactive; T cruzi repl: inactive

How did O=S(=O)(Nc1ccc(N=Nc2ccc(O)c3ccccc23)cc1)c1ccccc1 do in these assays?
Beta cell apopt: inactive; PfHsp90 yeast 2: inactive; HIF activator: inactive; CSC inhib: 79; SKKanGAS inh: 96; T cruzi repl: inactive

What do the screens show for `CCCCNc1c(-c2ccc(-c3ccc(OC)cc3)c(OC)c2)nc2ccccn12`?
PfHsp90 yeast 2: inactive

Results for CCCC(=O)NC(NC(=S)Nc1ccc(N=Nc2ccccc2)cc1)C(Cl)(Cl)Cl (stereo not drawn) ?
Beta cell apopt: 109; PfHsp90 yeast 2: inactive; HIF activator: inactive; CSC inhib: 119; SKKanGAS inh: inactive; T cruzi repl: inactive

Bioassay records from PubChem BioAssay.
